# Reference: ChEMBL document CHEMBL1649493, “Genetic and biochemical characterization of the first extended-spectrum CARB-type beta-lactamase, RTG-4, from Acinetobacter baumannii” (Antimicrob Agents Chemother, 2009)
# Tests used:
# [1] = Ratio of Kcat to Km for recombinant beta-lactamase RTG4 expressed in Escherichia coli TOP10 by nitrocefin hydrolysis assay
# Acinetobacter baumannii [2] = assay: Antimicrobial activity against Acinetobacter baumannii CIP70.10 harboring beta-lactamase RTG3 gene by […]; format: functional
# [3] = Activity of recombinant beta-lactamase RTG4 expressed in Escherichia coli TOP10 assessed as Ratio of Kcat to Km by nitrocefin hydrolysis assay relative to benzylpenicillin; design: scale not given: the % may be the effect or the level left
# Escherichia coli [4] = assay: Antibacterial activity against Escherichia coli TOP10 harboring recombinant plasmid RTG4-S69-V49 by Etest method; format: functional
# Escherichia coli [5] = assay: Antibacterial activity against Escherichia coli TOP10 harboring recombinant plasmid RTG4-V49 by Etest method; format: functional
# Escherichia coli [6] = assay: Antibacterial activity against Escherichia coli TOP10 harboring beta-lactamase RTG4 gene by Etest method; format: functional
# How it was run: (§1)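 MICs read by Etest on Mueller-Hinton agar plates incubated at 37°C. Recombinant E. coli TOP10 carried the cloned β-lactamase gene on plasmid pBK-CMV; the host strain alone was tested alongside.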
# Escherichia coli [7] = assay: Antibacterial activity against Escherichia coli TOP10 harboring beta-lactamase RTG3 gene by Etest method; format: functional; how it was run: as §1
# Acinetobacter baumannii [8] = assay: Antimicrobial activity against Acinetobacter baumannii CIP70.10 harboring beta-lactamase RTG4 gene by […]; format: functional
# Escherichia coli [9] = assay: Antibacterial activity against Escherichia coli TOP10 harboring recombinant plasmid RTG4-S69 by Etest method; format: functional
# Acinetobacter baumannii [10] = assay: Antimicrobial activity against Acinetobacter baumannii CIP70.10 by […]; format: functional
# Acinetobacter baumannii [11] = assay: Antimicrobial activity against Acinetobacter baumannii by […]; format: functional
# How it was run: (§2)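 MICs were determined by Etest on Mueller-Hinton agar at 37°C. Where indicated, clavulanic acid or tazobactam was added at 4 μg/ml.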
# Acinetobacter baumannii [12] = assay: Antimicrobial activity against Acinetobacter baumannii CIP70.10 harboring beta-lactamase RTG3 gene by […] in presence of 4 ug/ml beta-lactamase inhibitor clavulanic acid; format: functional
# Escherichia coli [13] = assay: Antibacterial activity against Escherichia coli TOP10 by Etest method; format: functional; how it was run: as §1
# Acinetobacter baumannii [14] = assay: Antimicrobial activity against Acinetobacter baumannii CIP70.10 by […] in presence of 4 ug/ml beta-lactamase inhibitor clavulanic acid; format: functional; how it was run: as §2
# Escherichia coli [15] = assay: Antibacterial activity against Escherichia coli TOP10 harboring recombinant plasmid RTG4-S69 by Etest method in presence of 4 ug/ml beta-lactamase inhibitor clavulanic acid; format: functional
# How it was run: (§3)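 MICs read by Etest on Mueller-Hinton agar at 37°C, with β-lactams combined with clavulanic acid at 4 μg/ml. The strains were E. coli TOP10 carrying the cloned RTG gene or the site-directed mutant plasmids (Thr69Ser, Ala49Val, or both).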
# Escherichia coli [16] = assay: Antibacterial activity against Escherichia coli TOP10 by Etest method in presence of 4 ug/ml beta-lactamase inhibitor clavulanic acid; format: functional
# How it was run: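 MICs by Etest on Mueller-Hinton agar plates incubated at 37°C, with clavulanic acid at a fixed 4 μg/ml. The E. coli TOP10 host was tested with recombinant plasmids carrying the cloned HindIII fragment encoding RTG-4 or its site-directed variants (T69S, A49V).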
# Escherichia coli [17] = assay: Antibacterial activity against Escherichia coli TOP10 harboring recombinant plasmid RTG4-S69-V49 by Etest method in presence of 4 ug/ml beta-lactamase inhibitor clavulanic acid; format: functional; how it was run: as §3
# Escherichia coli [18] = assay: Antibacterial activity against Escherichia coli TOP10 harboring beta-lactamase RTG4 gene by Etest method in presence of 4 ug/ml beta-lactamase inhibitor clavulanic acid; format: functional; how it was run: as §3
# Acinetobacter baumannii [19] = assay: Antimicrobial activity against Acinetobacter baumannii by […] in presence of 4 ug/ml beta-lactamase inhibitor clavulanic acid; format: functional; how it was run: as §2
# Acinetobacter baumannii [20] = assay: Antimicrobial activity against Acinetobacter baumannii CIP70.10 harboring beta-lactamase RTG4 gene by […] in presence of 4 ug/ml beta-lactamase inhibitor clavulanic acid; format: functional
# Escherichia coli [21] = assay: Antibacterial activity against Escherichia coli TOP10 harboring recombinant plasmid RTG4-V49 by Etest method in presence of 4 ug/ml beta-lactamase inhibitor clavulanic acid; format: functional; how it was run: as §3
# Escherichia coli [22] = assay: Antibacterial activity against Escherichia coli TOP10 harboring beta-lactamase RTG3 gene by Etest method in presence of 4 ug/ml beta-lactamase inhibitor clavulanic acid; format: functional; how it was run: as §3
# [23] = Inhibition of recombinant beta-lactamase RTG4 expressed in Escherichia coli TOP10 by benzylpenicillin hydrolysis assay
# [24] = Inhibition of recombinant beta-lactamase RTG3 expressed in Escherichia coli TOP10 by benzylpenicillin hydrolysis assay
# Acinetobacter baumannii [25] = assay: Antimicrobial activity against Acinetobacter baumannii by […] in presence of 4 ug/ml Tazobactam; format: functional; how it was run: as §2
# Acinetobacter baumannii [26] = assay: Antimicrobial activity against Acinetobacter baumannii CIP70.10 by […] in presence of 4 ug/ml Tazobactam; format: functional; how it was run: as §2
# Acinetobacter baumannii [27] = assay: Antimicrobial activity against Acinetobacter baumannii CIP70.10 harboring beta-lactamase RTG3 gene by […] in presence of 4 ug/ml Tazobactam; format: functional
# Acinetobacter baumannii [28] = assay: Antimicrobial activity against Acinetobacter baumannii CIP70.10 harboring beta-lactamase RTG4 gene by […] in presence of 4 ug/ml Tazobactam; format: functional
Compound,kcat/Km [1],MIC (Acinetobacter baumannii [2]),Activity [3],MIC (Escherichia coli [4]),MIC (Escherichia coli [5]),MIC (Escherichia coli [6]),MIC (Escherichia coli [7]),MIC (Acinetobacter baumannii [8]),MIC (Escherichia coli [9]),MIC (Acinetobacter baumannii [10]),MIC (Acinetobacter baumannii [11]),MIC (Escherichia coli [13]),other results
CO/N=C(\C(=O)N[C@@H]1C(=O)N2C(C(=O)[O-])=C(C[N+]3(C)CCCC3)CS[C@H]12)c1csc(N)n1,1000 M⁻¹ s⁻¹,4 µg/mL,0.06%,0.5 µg/mL,4 µg/mL,4 µg/mL,0.06 µg/mL,64 µg/mL,0.5 µg/mL,1 µg/mL,32 µg/mL,,
CC1(C)S[C@@H]2[C@H](NC(=O)COc3ccccc3)C(=O)N2[C@H]1C(=O)O,2e+06 M⁻¹ s⁻¹,,,,,,,,,,,,
CC1(C)S[C@@H]2[C@H](NC(=O)[C@H](N)c3ccc(O)cc3)C(=O)N2[C@H]1C(=O)O [AMOXICILLIN],2e+06 M⁻¹ s⁻¹,> 256 µg/mL,120%,> 256 µg/mL,> 256 µg/mL,> 256 µg/mL,512 µg/mL,> 256 µg/mL,> 256 µg/mL,32 µg/mL,> 256 µg/mL,2 µg/mL,MIC (Acinetobacter baumannii [12]): 32 µg/mL; MIC (Acinetobacter baumannii [14]): 8 µg/mL; MIC (Escherichia coli [15]): 32 µg/mL; MIC (Escherichia coli [16]): 2 µg/mL; MIC (Escherichia coli [17]): 32 µg/mL; MIC (Escherichia coli [18]): 32 µg/mL; MIC (Acinetobacter baumannii [19]): 32 µg/mL; MIC (Acinetobacter baumannii [20]): 32 µg/mL; MIC (Escherichia coli [21]): 32 µg/mL; MIC (Escherichia coli [22]): 4 µg/mL
CO/N=C(\C(=O)N[C@@H]1C(=O)N2C(C(=O)O)=C(COC(C)=O)CS[C@H]12)c1csc(N)n1 [CEFOTAXIME],,8 µg/mL,,0.25 µg/mL,0.25 µg/mL,0.25 µg/mL,0.06 µg/mL,16 µg/mL,0.25 µg/mL,8 µg/mL,16 µg/mL,0.06 µg/mL,
CO/N=C(\C(=O)N[C@@H]1C(=O)N2C(C(=O)[O-])=C(C[n+]3cccc4c3CCC4)CS[C@H]12)c1csc(N)n1 [CEFPIROME],500 M⁻¹ s⁻¹,2 µg/mL,0.03%,0.25 µg/mL,1 µg/mL,1 µg/mL,0.06 µg/mL,64 µg/mL,0.25 µg/mL,2 µg/mL,32 µg/mL,0.06 µg/mL,
CC(C)(O/N=C(\C(=O)N[C@@H]1C(=O)N2C(C(=O)[O-])=C(C[n+]3ccccc3)CS[C@H]12)c1csc(N)n1)C(=O)O [CEFTAZIDIME],,4 µg/mL,,0.5 µg/mL,1 µg/mL,1 µg/mL,0.12 µg/mL,16 µg/mL,0.5 µg/mL,2 µg/mL,8 µg/mL,0.12 µg/mL,
CO/N=C(\C(=O)N[C@@H]1C(=O)N2C(C(=O)O)=C(COC(N)=O)CS[C@H]12)c1ccco1 [CEFUROXIME],,,,2 µg/mL,2 µg/mL,4 µg/mL,2 µg/mL,,2 µg/mL,,,2 µg/mL,
CC(=O)OCC1=C(C(=O)O)N2C(=O)[C@@H](NC(=O)Cc3cccs3)[C@H]2SC1 [CEPHALOTHIN],6000 M⁻¹ s⁻¹,,0.04%,8 µg/mL,64 µg/mL,64 µg/mL,4 µg/mL,,8 µg/mL,,,4 µg/mL,
O=C(O)[C@H]1/C(=C/CO)O[C@@H]2CC(=O)N21 [CLAVULANIC ACID],,,,,,,,,,,,,IC50 [23]: 70 nM; IC50 [24]: 100 nM
C[C@@H](O)[C@H]1C(=O)N2C(C(=O)O)=C(SCCNC=N)C[C@H]12 [IMIPENEM ANHYDROUS],,0.25 µg/mL,,,,,,0.25 µg/mL,,0.25 µg/mL,0.25 µg/mL,,
CCN1CCN(C(=O)N[C@@H](C(=O)N[C@@H]2C(=O)N3[C@@H]2SC(C)(C)[C@@H]3C(=O)O)c2ccccc2)C(=O)C1=O [PIPERACILLIN],500000 M⁻¹ s⁻¹,> 256 µg/mL,35%,> 256 µg/mL,> 256 µg/mL,> 256 µg/mL,32 µg/mL,> 256 µg/mL,> 256 µg/mL,16 µg/mL,> 256 µg/mL,1 µg/mL,MIC (Acinetobacter baumannii [25]): > 256 µg/mL; MIC (Acinetobacter baumannii [26]): 4 µg/mL; MIC (Acinetobacter baumannii [27]): 128 µg/mL; MIC (Acinetobacter baumannii [28]): > 256 µg/mL
CC1(C)[C@H](C(=O)O)N2C(=O)C[C@H]2S1(=O)=O [SULBACTAM],,,,,,,,,,,,,IC50 [23]: 1500 nM; IC50 [24]: 200 nM
C[C@]1(Cn2ccnn2)[C@H](C(=O)O)N2C(=O)C[C@H]2S1(=O)=O [TAZOBACTAM],,,,,,,,,,,,,IC50 [23]: 350 nM; IC50 [24]: 100 nM
CC1(C)S[C@@H]2[C@H](NC(=O)[C@H](C(=O)O)c3ccsc3)C(=O)N2[C@H]1C(=O)O [TICARCILLIN],1.5e+06 M⁻¹ s⁻¹,> 256 µg/mL,100%,,,,,> 256 µg/mL,,8 µg/mL,> 256 µg/mL,,MIC (Acinetobacter baumannii [12]): > 256 µg/mL; MIC (Acinetobacter baumannii [14]): 8 µg/mL; MIC (Escherichia coli [15]): > 256 µg/mL; MIC (Escherichia coli [16]): 2 µg/mL; MIC (Escherichia coli [17]): > 256 µg/mL; MIC (Escherichia coli [18]): > 256 µg/mL; MIC (Acinetobacter baumannii [19]): > 256 µg/mL; MIC (Acinetobacter baumannii [20]): > 256 µg/mL; MIC (Escherichia coli [21]): > 256 µg/mL; MIC (Escherichia coli [22]): 16 µg/mL
